Assays:
serum urate (sUA) = experiment: Serum urate; format: in vivo, human; conditions: for Proportion of subjects with sUA ⩽6.0 mg/dl at 4 h after treatment: pooled cohorts
urinary uric acid = experiment: Urinary uric acid excretion; format: in vivo, human; conditions: for FEUA (fractional excretion of uric acid) relative to baseline: data not shown; for Mean maximum ReUR (urinary uric acid excretion rate) relative to baseline: in vivo
How it was run: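 Oral dosing was once daily after breakfast over 7-day periods in hyperuricaemic Japanese men. Total-catch urine was collected on days −1, 7, 14, 21 and 28, with 240 ml water drunk on rising, within 2 h before dosing. The urinary uric acid excretion rate (mg/h) and fractional excretion (%) were calculated per 24-h collection and compared with baseline.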

[1] = Safety: adverse events, serum creatinine, laboratory evaluations; format: in vivo, human
How it was run: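 Males aged 21–65 were dosed orally once daily after breakfast for 7-day periods and followed to day 42. Monitoring covered adverse events (MedDRA v18.0), clinical laboratory tests including serum creatinine, vital signs, ECGs and physical examinations. An independent committee was to adjudicate serious renal events. Clinically relevant laboratory abnormalities were graded by Rheumatology Common Toxicity Criteria v2.0. Results are descriptive, in everyone given at least one dose.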

[2] = Plasma and urine pharmacokinetics of verinurad; format: in vivo; conditions: human, oral
How it was run: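 Japanese men with gout or asymptomatic hyperuricaemia (sUA ≥8 mg/dl) took oral drug once daily after breakfast, alone or with febuxostat 10, 20 or 40 mg, over 7-day periods. Serial plasma and total-catch urine were taken on days −1, 7, 14, 21 and 28. Plasma was protein-precipitated and urine water-diluted, both assayed by HPLC-MS/MS.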

Structure (SMILES)	Subjects achieving sUA ⩽6.0 mg/dl 4 h after treatment (serum urate (sUA); benzbromarone 50 mg alone)	sUA-lowering effect (serum urate (sUA); benzbromarone 50 mg, Cohort 6)	FEUA (fractional excretion of uric acid) relative to baseline (urinary uric acid)	Mean maximum ReUR (urinary uric acid excretion rate) relative to baseline (urinary uric acid)	Proportion of subjects with sUA ⩽6.0 mg/dl at 4 h after treatment (serum urate (sUA); febuxostat 10 mg alone) [%]	Proportion of subjects with sUA ⩽6.0 mg/dl at 4 h after treatment (serum urate (sUA); febuxostat 40 mg alone) [%]	Subjects with sCr elevation ⩾1.5 × baseline ([1]; verinurad 2.5 mg or verinurad 15 mg alone (cohort 5))	Tolerability ([1]; verinurad 2.5 mg to 15 mg, no withdrawals due to adverse events)	half-life ([2]; plasma, mean t½, varying verinurad doses alone or in combination with febuxostat) [h]	CL renal ([2]; urine and plasma) [mL/min]	Subjects achieving sUA ⩽6.0 mg/dl 4 h after treatment (serum urate (sUA); verinurad 10 or 15 mg alone)
CCc1oc2ccccc2c1C(=O)c1cc(Br)c(O)c(Br)c1 [benzbromarone]	All subjects	generally similar in sUA-lowering effect to verinurad 5 mg combined with febuxostat 20 mg									
Cc1nc(-c2ccc(OCC(C)C)c(C#N)c2)sc1C(=O)O [febuxostat, reference compound]			reduced	reduced	20.8	83.3					
CC(C)(Sc1ccncc1-c1ccc(C#N)c2ccccc12)C(=O)O [verinurad]			increased in a dose-dependent manner	increased			Two subjects	well tolerated	13 to 24	12.4 to 15.1	All subjects

Source: paper PMC6105922 (Rheumatology (Oxford, England), 2018)
